The EternaBench riboswitch data

Test system: MS2 coat protein
Assay: apparent Kd, MS2 coat protein; higher = weaker binding; RNA-MaP array; FMN 200 µM where present
How it was run: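 Two titrations, one without ligand and one with constant ligand, were run with SNAP-549-labelled MS2 coat protein from 0.7 or 1.5 nM, doubling to 3 µM. The targets were designs transcribed by stalled E. coli RNA polymerase on Illumina sequencing-chip clusters, in 100 mM Tris-HCl pH 7.5, 80 mM KCl, 4 mM MgCl2, BSA, DTT, yeast tRNA and Tween-20. The apparent Kd is the median of filtered per-cluster binding-curve fits, with green signal normalised to red-channel RNA signal and control-cluster median Fmax.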

[1] = designed as: OFF switch for flavin mononucleotide, no ligand
[2] = ligand present: flavin mononucleotide, designed as: OFF switch for flavin mononucleotide
[3] = designed as: ON switch for flavin mononucleotide, no ligand
[4] = ligand present: flavin mononucleotide, designed as: ON switch for flavin mononucleotide

| Sequence | apparent Kd [1] [nM] | apparent Kd [2] [nM] | apparent Kd [3] [nM] | apparent Kd [4] [nM] |
| --- | --- | --- | --- | --- |
| GGAAUGUCGGGAGGAUAUCCAAAUGUAUACAUAGGAGAAGGCCCGCACAUGAGGAUCACCCAUGUAAUAACGCGUGGCAUCAAC | 82.8 | 119 |  |  |
| UUCUUGGCAGGAUAUGCUCUUUUAGACAUGAGGAUCACCCAUGUGUUUAUUCUUUUUUUUGCAGAAGGGCCUUAAU | 93.9 | 88.8 |  |  |
| UCGCCACAUGAGGAUCACCCAUGUCAGGAUAUCUAGAUGCGUCUUGAGCUCAAGCGCUGGAGAAGGGAUUGGGU | 235 | 67.5 |  |  |
| CAGCACUAUCGAGAGGAUAUGCGGUGAUGGACAUGAGGAUCACCCAUGUUAGCGGUAGCAUCACGGCAGAAGGCUCUGCUGCUGC |  |  | 28.8 | 19.9 |
| CGCUCAAUAUAUAAGGAAAGAAUCAGAAGGCGUUACAUGAGGAUCACCCAUGUUUUGUAUAGUAACGAGGAUAUGAUAUGAGCG | 17.9 | 15.3 |  |  |
| GAGGACUGAAUAAAUAACUCAAAUACAUGAGGAUCACCCAUGUAGGAUAUCGUCAGGAAUACUGACGAGAAGGACAUACAGUCC | 13.4 | 19.2 |  |  |
| AUACUCAUGUAAGGAUAUGCAGCCGAAACGGCUGCAGAAGGUACUAUAAUACAUGAGGAUCACCCAUGUCAAAAUAAACUAGUU |  |  | 155 | 36.5 |
| AUUUAAUUUAAUAAGAUCACAUGAGGAUCACCCAUGUAUAUAUAGGAUAUCAGCUCGAAUAGAGCUGAGAAGGAUAUAUACAUG | 47.4 | 41 |  |  |
| UAUUGAUAAUAUCUUCACAUGAGGAUCACCCAUGUCGCUCGACAGGAUAUAUUUUAUUUGUUUAAGUAGAAGGGUCGCAGAUUU |  |  | 165 | 142 |
| CGCGCGCGUGUUAGGAUAUAUGUGUGUGGUUAUUUAUAGAAGGGACAUGAGGAUCACCCAUGUGUGUGGGCGCG | 520 | 489 |  |  |
| GUCAGCUCGUGAGGAUAUACAACACGGCUUCGGCAGUGUAUUAAGAUCACAUGAGGAUCACCCAUGUAGAAGGCACGAGCUGAU | 13.9 | 200 |  |  |
| GGGUGACAUGAGGAUCACCCAUGUCAGGAUAUCUAGGGCAGAUGCUGGGAGCGUUCGCAGAGAAGGGACCAGAU | 52.3 | 46.1 |  |  |
| GACUAGGCAGGAUAUACAUGAGGAUCACCCAUGUGUCUGCGAUAGGCACGUGAUUACUGUAGAAGGGCCUUGAC |  | 44.1 |  |  |
| AUAUCAAGCAAGGAUAUGCAAAUGGUUAUUUAUGCAGAAGGUGCAACAUGAGGAUCACCCAUGUUUCUGGGUUU | 64.4 | 101 |  |  |
| UGGUACAUGGGAGGAUAUCAUGUAGAUACAUGAGGAUCACCCAUGUCGAUGGAGACAUCGGAGAUUGAGAAGGCCCAUGUACCU |  |  | 778 | 32.9 |
| AUGUAGGAAGGAUAUAUAUGGAGCAUGCGUCUCUGAACAUUACAUGAGGAUCACCCAUGUAGAAGGUCCGCGGA | 24.1 | 33.1 |  |  |
| GGAGCACACAUUAACAUGAGGAUCACCCAUGUCUAAAGACAUGAGGAUAUGGAUCCGAAAAGGAUCCAGAAGGCAUGGUGCUCC |  |  | 207 | 11.7 |
| GAGAUGUGAGGAUAUCUAGACCAUGGAAAAGCCACGGUCCGAGAGAAGGCACAUGAGGAUCACCCAUGUGAUGA | 45.9 | 171 |  |  |
| ACAUACAUUCGAGGAUAUCGGUGAACAAAUUAACGAGAAGGCGAUAUAAUGUUUAAUCUUAUAAACAUGAGGAUCACCCAUGUA |  |  | 68.5 | 28 |
| AGAUCACAUGAGGAUCACCCAUGUCAGGAUAUGAUACUAUGUACUUCGGUACAUAGUAUCAGAAGGGAUAUAAA | 70.7 | 239 |  |  |
| UUAGGACGAAACAUGAGGAUCACCCAUGUGUUAUAAUUAAUAUAGGAUAUGUUUAUACUUUUUGGGCAGAAGGAUGAUAAUGCU |  |  | 19.7 | 15.4 |
| GGAUUACAUGAGGAUCACCCAUGUGAGGAUAUCGAUGUCCUAGGUCAAGUGCGGGACUCGAGAAGGCACUUGGA | 52.4 | 28.9 |  |  |
| UGAUCGGAGACAGGAUAUGUGACUGCAUAGUGCACAGAAGGGUCUACAUGAGGAUCACCCAUGUCACCGAACAUCAAACAACAA |  |  | 433 | 41.9 |
